In brackets after ≈: the same amount, converted by molar mass. Activity calls are given as the source filed them. No cut-off for these calls is given here.
Columns and labels:
HL-60 = assay: Induction of cell differentiation of human HL60 cells at 4 ug/mL after 4 days by non-specific esterase determination; type: functional, cell-based; settings: for % differentiation: HL-60, 96 h
In short: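 HL-60 cells kept in RPMI 1640 with 10% fetal calf serum and penicillin/streptomycin at 37 °C, 5% CO2. Cells at 1.2 × 10^5 cells/mL, preincubated 18 h, then added to compounds in DMSO (final 0.1% v/v). After 4 days, α-naphthyl acetate esterase was stained cytochemically, ≥200 cells counted microscopically in duplicate, and the % differentiated cells recorded.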

Col2 = assay: Antiproliferative activity against human Col2 cells after 3 days by sulforhodamine B assay; type: functional, cell-based; settings: for IC50: Col2, 72 h
In short: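 Col2 human colon cancer cells grown in MEME with 10% NEAA, antibiotic-antimycotic and 10% FBS at 37 °C, 5% CO2. Exponentially growing cells were added to wells containing compounds in DMSO and grown 3 days. Cells were then TCA-fixed and stained with 0.4% SRB in 1% acetic acid, and the dye was solubilized in 0.1 M Tris. Absorbance read at 515 nm; % growth calculated against day-0 and DMSO-control absorbances.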

[1] = Inhibition of 7,12-dimethylbenz[a]anthracene-induced preneoplastic lesions in a BALB/c mouse mammary gland culture at 10 ug/mL treated for 10 days before DMBA-challenge measured after 14 days; type: functional, tissue-based
In short: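 BALB/c female mice were primed 9 days with estradiol (1 µg) and progesterone (1 mg). Second thoracic mammary glands were cultured 10 days at 37 °C in 95% O2/5% CO2 in Waymouth's 752/1 MB medium with insulin, prolactin, aldosterone and hydrocortisone. DMBA 2 µg/mL was given at 72–96 h and compounds on days 1–10. Glands then regressed 14 days with insulin only and were scored for lesion incidence. % inhibition is relative to the DMBA control.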

**Q.** For `C=C1C(=O)O[C@@H]2C[C@H](C)[C@@]3(O)CC[C@@](C)(C[C@@H](OC(=O)C(C)C)[C@@H]12)O3`, which Activity (HL-60) is on record?
**A.** Its Activity is “inactive”.

**Q.** What about the Activity (Col2) of the same compound?
**A.** Its Activity is “inactive”.

**Q.** For `C=C1C(=O)O[C@@H]2C[C@H](C)[C@]3(O)O[C@@](C)(C[C@H]3O)C[C@@H](OC(=O)C(C)C)[C@@H]12`, which % differentiation (HL-60) is on record?
**A.** Its % differentiation is under 10%.

**Q.** And the IC50 (Col2)?
**A.** The IC50 was over 20 µg/mL.

**Q.** Which results are given for `C=C1C(=O)O[C@H]2[C@H]1[C@H](OC(=O)C(C)C)C[C@@]1(C)[C@H](O)C[C@H](OC(C)=O)[C@@](C)(O)[C@H]21` [TITHOFOLINOLIDE]?
**A.** % differentiation (HL-60): 37.4%; % inhibition [1]: 40.2%; IC50 (Col2): > 20 µg/mL

**Q.** With `C=C1C(=O)O[C@@H]2C[C@H](C)[C@@]3(O)C[C@H](O)[C@@](C)(C[C@@H](OC(=O)C(C)C)[C@@H]12)O3` as the compound, how does the Activity (HL-60) read?
**A.** Its Activity is “inactive”.

**Q.** And the Activity (Col2)?
**A.** Its Activity is “inactive”.

**Q.** With `C=C1C(=O)O[C@H]2[C@H]1[C@H](OC(=O)C(C)C)C[C@@](C)(O)[C@@H]1CC(=O)[C@@](C)(O)[C@H]21` as the compound, how does the % differentiation (HL-60) read?
**A.** The % differentiation was 32.4%.

**Q.** And the % inhibition [1]?
**A.** The % inhibition was 48.7%.

**Q.** And the IC50 (Col2)?
**A.** The IC50 was 18.9 µg/mL (≈ 51.6 µM).

**Q.** Which % differentiation (HL-60) does the source give for `C=C1C(=O)O[C@H]2[C@H]1[C@H](OC(=O)C(C)C)C[C@@]1(C)[C@H](O)C[C@H](OC(C)=O)C(=C)[C@H]21` here?
**A.** The % differentiation was 33.9%.

**Q.** And the % inhibition [1]?
**A.** The % inhibition was 63%.

**Q.** And the IC50 (Col2)?
**A.** The IC50 was 5.9 µg/mL (≈ 15 µM).

**Q.** Which results are given for `C=C(C(=O)OC)[C@@H]1CC[C@@]2(C)CC[C@@H](OC(C)=O)[C@@](C)(O)[C@@H]2C1`?
**A.** Activity (HL-60): inactive; Activity (Col2): inactive

**Q.** With `C=C1C(=O)O[C@@H]2/C=C(/C)C(=O)/C=C/[C@](C)(O)C[C@@H](OC(=O)C(C)C)[C@@H]12` [TAGITININ C] as the compound, how does the % differentiation (HL-60) read?
**A.** The % differentiation was 20%.

**Q.** What about the % inhibition [1] of the same compound?
**A.** The % inhibition was 44.4%.

**Q.** And the IC50 (Col2)?
**A.** Its IC50 is 0.7 µg/mL (≈ 2.01 µM).

**Q.** With `COC(=O)/C=C/[C@@H]1CC[C@@]2(C)CC[C@@H](OC(C)=O)[C@@](C)(O)[C@@H]2C1` as the compound, how does the % differentiation (HL-60) read?
**A.** Its % differentiation is under 10%.

**Q.** And the IC50 (Col2)?
**A.** Its IC50 is over 20 µg/mL.

**Q.** With `C=C1C(=O)O[C@@H]2/C=C(/C)C(=O)[C@@H]3O[C@H]3[C@](C)(O)C[C@@H](OC(=O)C(C)C)[C@@H]12` as the compound, how does the % differentiation (HL-60) read?
**A.** The % differentiation was under 10%.

**Q.** And the % inhibition [1]?
**A.** The % inhibition was 44.4%.

**Q.** What about the IC50 (Col2) of the same compound?
**A.** Its IC50 is 1.7 µg/mL (≈ 4.67 µM).

From ChEMBL document CHEMBL1148122, “Sesquiterpenoids from Tithonia diversifolia with potential cancer chemopreventive activity” (J Nat Prod, 2002)
